Data: ChEMBL document CHEMBL1139509, “Design, synthesis, and antipicornavirus activity of 1-[5-(4-arylphenoxy)alkyl]-3-pyridin-4-ylimidazolidin-2-one derivatives” (J Med Chem, 2005)
One block for each molecule: values may come before it.

What was measured:
Enterovirus [1] = experiment: In vitro inhibitory concentration against human enterovirus EV71-2231 strain; assay type: functional, organism-based, Enterovirus A71
Outline: (§1)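 CPE-inhibition (neutralization) assay on RD cells seeded at 3 × 10⁵ cells/mL in DMEM/10% FBS and grown 24-30 h to about 90% confluency. Virus (100 TCID50) was mixed with graded compound concentrations and adsorbed 1 h at 37 °C. Cells were overlaid with DMEM, 5% FBS and 2% DMSO, incubated 64 h at 37 °C, then glutaraldehyde-fixed and crystal violet-stained, with A570 read-out. IC50 is 50% CPE reduction versus virus control. Triplicate, at least twice.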

[2] = Cytotoxicity against human rhabdomyosarcoma cells; assay type: cell-based
Outline: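 RD (rhabdomyosarcoma) cells were exposed to test compounds at various concentrations for 96 h at 37 °C. Viable cells were counted by trypan blue staining. CC50 is the concentration that reduces viability to 50% of the untreated control culture. Triplicate, run at least twice.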

Enterovirus [3] = experiment: In vitro inhibitory concentration against human enterovirus EV71-4643 strain; assay type: functional, organism-based, Enterovirus A71; outline: as §1
Enterovirus [4] = experiment: Ratio of CC50 to that of IC50 against human enterovirus EV71-4643 strain; assay type: functional, Enterovirus A71
Enterovirus [5] = experiment: Ratio of CC50 to that of IC50 against human enterovirus EV71-2231 strain; assay type: functional, Enterovirus A71
Coxsackievirus [6] = experiment: Inhibitory concentration against Coxsackievirus B4; assay type: functional, organism-based, Viruses; outline: as §1
Enterovirus [7] = experiment: Inhibitory concentration against human enterovirus EV71 (1743) genotype B; assay type: functional, organism-based, Viruses; outline: as §1
Coxsackievirus [8] = experiment: Inhibitory concentration against Coxsackievirus A24; assay type: functional, organism-based, Viruses; outline: as §1
[9] = Inhibitory concentration against Human rhinovirus 14; assay type: functional, human rhinovirus type 14; outline: as §1
Coxsackievirus [10] = experiment: Inhibitory concentration against Coxsackievirus A9; assay type: functional, organism-based, Viruses; outline: as §1
Coxsackievirus [11] = experiment: Inhibitory concentration against Coxsackievirus B2; assay type: functional, organism-based, Viruses; outline: as §1
Enterovirus [12] = experiment: Inhibitory concentration against human enterovirus EV71 (2231) genotype C; assay type: functional, organism-based, Viruses; outline: as §1
[13] = Inhibitory concentration against Echovirus 29; assay type: functional, Viruses; outline: as §1
Coxsackievirus [14] = experiment: Inhibitory concentration against Coxsackievirus B1; assay type: functional, organism-based, Viruses; outline: as §1
Enterovirus [15] = experiment: Inhibitory concentration against human enterovirus EV71 (BrCr) genotype A; assay type: functional, organism-based, Viruses; outline: as §1
Coxsackievirus [16] = experiment: Inhibitory concentration against Coxsackievirus A10; assay type: functional, organism-based, Viruses; outline: as §1
Coxsackievirus [17] = experiment: Inhibitory concentration against Coxsackievirus A16; assay type: functional, organism-based, Viruses; outline: as §1
[18] = Inhibitory concentration against Echovirus 9; assay type: functional, Viruses; outline: as §1
Coxsackievirus [19] = experiment: Inhibitory concentration against Coxsackievirus B3; assay type: functional, organism-based, Viruses; outline: as §1
Coxsackievirus [20] = experiment: Inhibitory concentration against Coxsackievirus B6; assay type: functional, organism-based, Viruses; outline: as §1
Enterovirus [21] = experiment: Inhibitory concentration against human enterovirus EV71 (2086) genotype C; assay type: functional, organism-based, Viruses; outline: as §1
rhinovirus A2 = experiment: Inhibitory concentration against Human rhinovirus 2; assay type: functional, organism-based, human rhinovirus type 2; details: Rhinovirus A; outline: as §1
Coxsackievirus [22] = experiment: Inhibitory concentration against Coxsackievirus B5; assay type: functional, organism-based, Viruses; outline: as §1
Enterovirus [23] = experiment: Inhibitory concentration against human enterovirus EV68; assay type: functional, organism-based, Viruses
Enterovirus [24] = experiment: Inhibitory concentration against human enterovirus EV71 (4643) genotype C; assay type: functional, organism-based, Viruses; outline: as §1

IC50 (Enterovirus [1]): > 25000 nM
IC50 (Enterovirus [3]): 960 nM
SMILES: CCCC(CCOc1ccc(-c2ccc(Cl)cc2)cc1)CCN1CCN(c2ccncc2)C1=O (stereo not drawn)
CC50 [2]: > 25000 nM

IC50 (Enterovirus [1]): 1170 nM
IC50 (Enterovirus [3]): 160 nM
SMILES: O=C1N(Cc2cccc(COc3ccc(-c4ccc(Cl)cc4)cc3)c2)CCN1c1ccncc1
CC50 [2]: > 6250 nM

IC50 (Enterovirus [1]): > 25000 nM
IC50 (Enterovirus [3]): > 25000 nM
SMILES: O=C1N(Cc2cccc(COc3ccc(-c4ccc(Cl)cc4)cc3)n2)CCN1c1ccncc1
CC50 [2]: > 25000 nM

IC50 (Enterovirus [1]): 7300 nM
IC50 (Enterovirus [3]): 830 nM
SMILES: O=C1N(CCOCCOc2ccc(-c3ccc(Cl)cc3)cc2)CCN1c1ccncc1
CC50 [2]: 25000 nM

IC50 (Enterovirus [1]): > 25000 nM
IC50 (Enterovirus [3]): > 25000 nM
SMILES: O=C1N(CCN(CCOc2ccc(-c3ccc(Cl)cc3)cc2)Cc2ccc(Cl)cc2)CCN1c1ccncc1
CC50 [2]: > 25000 nM

IC50 (Enterovirus [1]): > 12500 nM
IC50 (Enterovirus [3]): > 12500 nM
SMILES: Cc1ccc(CN(CCOc2ccc(-c3ccc(Cl)cc3)cc2)CCN2CCN(c3ccncc3)C2=O)cc1
CC50 [2]: > 12500 nM

IC50 (Enterovirus [1]): 720 nM
IC50 (Enterovirus [3]): 94 nM
SMILES: CC(C)(CCCOc1ccc(-c2ccc(Cl)cc2)cc1)CN1CCN(c2ccncc2)C1=O
CC50 [2]: 20000 nM

IC50 (Enterovirus [1]): 43 nM
IC50 (Enterovirus [3]): 2.8 nM
SMILES: CC(CCOc1ccc(-c2nnn(C)n2)cc1)CCN1CCN(c2ccncc2)C1=O (stereo not drawn)
Selectivity index (Enterovirus [4]): >8928
Selectivity index (Enterovirus [5]): >581
CC50 [2]: > 25000 nM

IC50 (Enterovirus [1]): > 25000 nM
IC50 (Enterovirus [3]): > 25000 nM
SMILES: O=C1N(CCC2(CCOc3ccc(-c4ccc(Cl)cc4)cc3)CCCCC2)CCN1c1ccncc1
CC50 [2]: > 25000 nM

IC50 (Enterovirus [1]): 57 nM
IC50 (Enterovirus [3]): 15 nM
SMILES: CC(CCCN1CCN(c2ccncc2)C1=O)COc1ccc(-c2ccc(Cl)cc2)cc1 (stereo not drawn)
CC50 [2]: > 25000 nM

IC50 (Enterovirus [1]): > 1250 nM
IC50 (Enterovirus [3]): > 1250 nM
SMILES: O=C1N(Cc2ccccc2COc2ccc(-c3ccc(Cl)cc3)cc2)CCN1c1ccncc1
CC50 [2]: > 1250 nM

IC50 (Enterovirus [1]): 140 nM
IC50 (Enterovirus [3]): 41 nM
SMILES: CC(C)(CCOc1ccc(-c2ccc(Cl)cc2)cc1)CCN1CCN(c2ccncc2)C1=O
CC50 [2]: > 25000 nM

IC50 (Coxsackievirus [6]): 2740 nM
IC50 (Enterovirus [7]): 18 nM
IC50 (Coxsackievirus [8]): 140 nM
IC50 [9]: 850 nM
IC50 (Coxsackievirus [10]): > 25000 nM
IC50 (Coxsackievirus [11]): > 25000 nM
IC50 (Enterovirus [12]): 14 nM
IC50 [13]: 3230 nM
IC50 (Coxsackievirus [14]): 35 nM
IC50 (Enterovirus [15]): 15 nM
IC50 (Coxsackievirus [16]): 240 nM
IC50 (Enterovirus [1]): 14 nM
IC50 (Coxsackievirus [17]): 130 nM
IC50 [18]: 280 nM
IC50 (Coxsackievirus [19]): > 25000 nM
IC50 (Coxsackievirus [20]): > 25000 nM
IC50 (Enterovirus [21]): 3 nM
IC50 (rhinovirus A2): 1450 nM
IC50 (Coxsackievirus [22]): 10400 nM
IC50 (Enterovirus [23]): 2870 nM
IC50 (Enterovirus [24]): 0.9 nM
IC50 (Enterovirus [3]): 0.9 nM
SMILES: CCn1nnc(-c2ccc(OCCC(C)CCN3CCN(c4ccncc4)C3=O)cc2)n1 (stereo not drawn)
Selectivity index (Enterovirus [4]): >13888
Selectivity index (Enterovirus [5]): >892
CC50 [2]: > 12500 nM

IC50 (Enterovirus [1]): 2540 nM
IC50 (Enterovirus [3]): 740 nM
SMILES: O=C1N(CCC(CCOc2ccc(-c3ccc(Cl)cc3)cc2)C(F)(F)F)CCN1c1ccncc1 (stereo not drawn)
CC50 [2]: > 12500 nM

IC50 (Enterovirus [1]): > 1250 nM
IC50 (Enterovirus [3]): > 1250 nM
SMILES: O=C1N(Cc2ccc(COc3ccc(-c4ccc(Cl)cc4)cc3)cc2)CCN1c1ccncc1
CC50 [2]: > 1250 nM

IC50 (Enterovirus [1]): 24 nM
IC50 (Enterovirus [3]): 1.4 nM
SMILES: CC(CCOc1ccc(-c2noc(C(F)(F)F)n2)cc1)CCN1CCN(c2ccncc2)C1=O (stereo not drawn)
Selectivity index (Enterovirus [4]): >17857
Selectivity index (Enterovirus [5]): >1041
CC50 [2]: > 25000 nM

IC50 (Coxsackievirus [6]): 1240 nM
IC50 (Enterovirus [7]): 16 nM
IC50 (Coxsackievirus [8]): 250 nM
IC50 [9]: 7910 nM
IC50 (Coxsackievirus [10]): 33 nM
IC50 (Coxsackievirus [11]): > 12500 nM
IC50 (Enterovirus [12]): 38 nM
IC50 [13]: 40 nM
IC50 (Coxsackievirus [14]): 2890 nM
IC50 (Enterovirus [15]): 69 nM
IC50 (Coxsackievirus [16]): 1710 nM
IC50 (Enterovirus [1]): 38 nM
IC50 (Coxsackievirus [17]): 900 nM
IC50 [18]: 2630 nM
IC50 (Coxsackievirus [19]): > 12500 nM
IC50 (Coxsackievirus [20]): > 12500 nM
IC50 (rhinovirus A2): > 12500 nM
IC50 (Coxsackievirus [22]): 1320 nM
IC50 (Enterovirus [23]): 2680 nM
IC50 (Enterovirus [24]): 9.3 nM
IC50 (Enterovirus [3]): 9.3 nM
SMILES: CC(CCOc1ccc(-c2ccc(Cl)cc2)cc1)CCN1CCN(c2ccncc2)C1=O (stereo not drawn)
Selectivity index (Enterovirus [4]): >2688
Selectivity index (Enterovirus [5]): >657
CC50 [2]: > 25000 nM
